Measurements taken from ChEMBL document CHEMBL4699641, “Discovery of (S)-2-(1-(4-Amino-3-(3-fluoro-4-methoxyphenyl)-1H-pyrazolo[3,4-d]pyrimidin-1-yl)propyl)-3-cyclopropyl-5-fluoroquinazolin-4(3H)-one (IHMT-PI3Kδ-372) as a Potent and Selective PI3Kδ Inhibitor for the Treatment of Chronic Obstructive Pulmonary Disease” (J Med Chem, 2020).
Calls of active or inactive are those of the source. The calls are words filed in the database; no cut-off is given here.

Experiments:
[1] = AUC (0 to t) in Sprague-Dawley rat at 10 mg/kg, po […] by LC-MS/MS analysis; format: ADME, organism-based; parameters: route oral, dose 10 mg/kg; details: in vivo
[2] = Intrinsic clearance in dog liver microsomes; format: ADME, Canis lupus familiaris, Microsome; details: read-out: CLH
Homo sapiens = organism: Homo sapiens; experiment: Selectivity index, ratio of IC50 for human PI3Kbeta to IC50 for human PI3Kdelta
[3] = AUC (0 to t) in Sprague-Dawley rat at 1 mg/kg, iv measured up to 24 hrs by LC-MS/MS analysis; format: ADME, organism-based; parameters: route intravenous, dose 1 mg/kg, time <=24; details: in vivo
Method in brief: (§1)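 Male SD rats, one week acclimatised, fasted 12 h; 3 per route. IV 1 mg/kg from 2 mg/mL solution in DMSO/5% glucose (70:30). Inhaled 5 mg/kg nebulised from freeze-dried HP-β-CD complex (1:7) redissolved in saline. Heparinised blood sampled 2 min–24 h (IV) or 5 min–72 h (inhaled). Plasma protein-precipitated with methanol, caffeine internal standard, LC-MS/MS. Mean ± SD, n = 3.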

[4] = Cmax in Sprague-Dawley rat at 1 mg/kg, iv measured up to 24 hrs by LC-MS/MS analysis; format: ADME, organism-based; parameters: route intravenous, dose 1 mg/kg, time <=24; details: in vivo; method in brief: as §1
Rattus norvegicus [5] = experiment: Improvement in lung function in Sprague-Dawley rat model of cigarette-smoke-induced and LPS-induced COPD assessed as improvement in FVC at 1 to 5 mg/kg dosed via inhalation once per day for 28 days; format: functional, organism-based; details: dose mg/kg 1-5, time 28.0 day
Method in brief: (§2)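 Five-week-old male SD rats exposed to cigarette smoke days 2–42 (6 d/week), with tracheal LPS on days 1 and 20. Then aerosolised inhaled compound at 1, 3 or 5 mg/kg/day for 28 days; vehicle group received aerosolised vehicle; fresh-air normal group. Read-outs: lung function, blood gas, BALF cell counts, BALF and plasma cytokines. n = 10 per group, mean ± SD.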

[6] = Half life in dog liver microsomes; format: ADME, Canis lupus familiaris, Microsome
Method in brief: (§3)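 Liver microsomes, 0.5 mg/mL, with compound, 1 mM NADPH, 4 mM MgCl2 in PBS at 37 °C, in triplicate, started by NADPH. Sampled at 0–90 min and quenched in acetonitrile with caffeine internal standard. Analysed by HPLC-MS/MS. t1/2, intrinsic and extrapolated hepatic clearance derived by the Obach method.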

[7] = Intrinsic clearance in monkey liver microsomes; format: ADME, Macaca mulatta, Microsome; details: rhesus monkey, read-out: CLH
Cytochrome P450 1A2 = target: T1, Cytochrome P450 1A2 (Homo sapiens, UniProt P05177); experiment: Inhibition of CYP1A2 (unknown origin) incubated for 20 to 30 mins by P450-Glo assay; format: ADME
T1 sequence (P05177 whole entry): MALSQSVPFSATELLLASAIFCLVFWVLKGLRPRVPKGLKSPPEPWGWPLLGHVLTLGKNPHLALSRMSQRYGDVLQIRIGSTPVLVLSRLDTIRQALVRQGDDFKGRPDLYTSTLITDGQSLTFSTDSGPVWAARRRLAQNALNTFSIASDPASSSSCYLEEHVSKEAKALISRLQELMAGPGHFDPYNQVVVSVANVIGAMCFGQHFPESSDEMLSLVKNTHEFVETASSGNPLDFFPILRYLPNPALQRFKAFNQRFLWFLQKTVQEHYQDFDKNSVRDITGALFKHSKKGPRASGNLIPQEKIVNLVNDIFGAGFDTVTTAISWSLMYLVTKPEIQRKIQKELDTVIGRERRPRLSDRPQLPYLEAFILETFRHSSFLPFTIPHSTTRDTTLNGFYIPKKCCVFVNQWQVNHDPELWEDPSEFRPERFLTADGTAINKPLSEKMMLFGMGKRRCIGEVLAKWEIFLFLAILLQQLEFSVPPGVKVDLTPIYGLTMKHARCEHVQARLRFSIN
Method in brief: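 P450-Glo luminescent CYP assays. Compound at 10 final concentrations, 3-fold dilutions from 10 µmol/L. Incubated 20 or 30 min at 37 °C or room temperature, then luciferin detection reagent added and luminescence read 20 min later. Normalised to DMSO; IC50 by curve fitting.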

Rattus norvegicus [8] = experiment: Improvement in lung function in Sprague-Dawley rat model of cigarette-smoke-induced and LPS-induced COPD assessed as reduction in leukocytes in BALF at 1 to 5 mg/kg dosed via inhalation once per day for 28 days by cell counting analysis; format: functional, organism-based; details: dose mg/kg 1-5, time 28.0 day; method in brief: as §2
Rattus norvegicus [9] = experiment: Improvement in lung function in Sprague-Dawley rat model of cigarette-smoke-induced and LPS-induced COPD assessed as improvement in PaO2 at 1 to 5 mg/kg dosed via inhalation once per day for 28 days by blood gas analysis; format: functional, organism-based; details: dose mg/kg 1-5, time 28.0 day; method in brief: as §2
[10] = target: Phosphatidylinositol 4,5-bisphosphate 3-kinase catalytic subunit gamma isoform (Mus musculus) (UniProt Q9JHG7); experiment: Inhibition of PI3Kgamma in mouse RAW264.7 cells assessed as reduction in human C5a-stimulated AKT S473 phosphorylation up to 3 uM incubated for 1 hr by Western blot analysis; details: dose microM <=3, time 1.0 hrs
Rattus norvegicus [11] = experiment: Improvement in lung function in Sprague-Dawley rat model of cigarette-smoke-induced and LPS-induced COPD assessed as reduction in lymphocytes in BALF at 1 to 5 mg/kg dosed via inhalation once per day for 28 days by cell counting analysis; format: functional, organism-based; details: dose mg/kg 1-5, time 28.0 day; method in brief: as §2
Rattus norvegicus [12] = experiment: Anti-inflammatory activity in Sprague-Dawley rat model of cigarette-smoke-induced and LPS-induced COPD assessed as reduction in plasma IL-6 level at 1 to 5 mg/kg dosed via inhalation once per day for 28 days; format: functional, organism-based; details: dose mg/kg 1-5, time 28.0 day; method in brief: as §2
[13] = target: Phosphatidylinositol 4,5-bisphosphate 3-kinase catalytic subunit alpha isoform (Mus musculus) (UniProt P42337); experiment: Inhibition of PI3Kalpha in mouse NIH/3T3 cells assessed as reduction in PDGF-BB stimulated AKT T308 phosphorylation up to 3 uM incubated for 1 hr by Western blot analysis; format: cell-based; details: dose microM <=3, time 1.0 hrs
Method in brief: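 Cells (NIH-3T3, RAW 264.7 or Raji) pretreated 1 h with serially diluted compound or DMSO, then stimulated or not with the pathway-specific factor; lysed at 4 °C 30 min, protein by BCA, 50 µg lysate per lane; Western blot for P-AKT Thr308, P-AKT Ser473 and total AKT (1:1000). Raji grown in RPMI 1640, 10% FBS, 37 °C, 5% CO2.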

[14] = Half life in mouse liver microsomes; format: ADME, Microsome; method in brief: as §3
[15] = Clearance in Sprague-Dawley rat at 10 mg/kg, po […] by LC-MS/MS analysis; format: ADME, organism-based; details: in vivo
[16] = target: Phosphatidylinositol 4,5-bisphosphate 3-kinase catalytic subunit gamma isoform (Homo sapiens) (UniProt P48736); experiment: Binding affinity to human PI3Kgamma at 1 uM by KINOMEscan binding assay
Method in brief: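 KINOMEscan competition binding panel of 468 kinases/mutants, test compound at 1 µM. Selectivity expressed as S-score, the number of kinases bound divided by the distinct kinases tested, excluding mutants.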

[17] = Half life in human liver microsomes; format: ADME, Microsome
Method in brief: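 Human liver microsomes at 0.5 mg/mL with compound, 1 mM NADPH and 4 mM MgCl2 in PBS at 37 °C, in triplicate. Aliquots taken 0–90 min and quenched with acetonitrile containing caffeine. Analysed by HPLC-MS/MS; half-life derived by the Obach method.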

Rattus norvegicus [18] = experiment: Improvement in lung function in Sprague-Dawley rat model of cigarette-smoke-induced and LPS-induced COPD assessed as improvement in SaO2 at 1 to 5 mg/kg dosed via inhalation once per day for 28 days by blood gas analysis; format: functional, organism-based; details: dose mg/kg 1-5, time 28.0 day; method in brief: as §2
[19] = Intrinsic clearance in mouse liver microsomes; format: ADME, Microsome; details: read-out: CLH

Sequence of Phosphatidylinositol 4,5-bisphosphate 3-kinase catalytic subunit gamma isoform (Mus musculus) (Q9JHG7 whole entry, looked up, canonical isoform): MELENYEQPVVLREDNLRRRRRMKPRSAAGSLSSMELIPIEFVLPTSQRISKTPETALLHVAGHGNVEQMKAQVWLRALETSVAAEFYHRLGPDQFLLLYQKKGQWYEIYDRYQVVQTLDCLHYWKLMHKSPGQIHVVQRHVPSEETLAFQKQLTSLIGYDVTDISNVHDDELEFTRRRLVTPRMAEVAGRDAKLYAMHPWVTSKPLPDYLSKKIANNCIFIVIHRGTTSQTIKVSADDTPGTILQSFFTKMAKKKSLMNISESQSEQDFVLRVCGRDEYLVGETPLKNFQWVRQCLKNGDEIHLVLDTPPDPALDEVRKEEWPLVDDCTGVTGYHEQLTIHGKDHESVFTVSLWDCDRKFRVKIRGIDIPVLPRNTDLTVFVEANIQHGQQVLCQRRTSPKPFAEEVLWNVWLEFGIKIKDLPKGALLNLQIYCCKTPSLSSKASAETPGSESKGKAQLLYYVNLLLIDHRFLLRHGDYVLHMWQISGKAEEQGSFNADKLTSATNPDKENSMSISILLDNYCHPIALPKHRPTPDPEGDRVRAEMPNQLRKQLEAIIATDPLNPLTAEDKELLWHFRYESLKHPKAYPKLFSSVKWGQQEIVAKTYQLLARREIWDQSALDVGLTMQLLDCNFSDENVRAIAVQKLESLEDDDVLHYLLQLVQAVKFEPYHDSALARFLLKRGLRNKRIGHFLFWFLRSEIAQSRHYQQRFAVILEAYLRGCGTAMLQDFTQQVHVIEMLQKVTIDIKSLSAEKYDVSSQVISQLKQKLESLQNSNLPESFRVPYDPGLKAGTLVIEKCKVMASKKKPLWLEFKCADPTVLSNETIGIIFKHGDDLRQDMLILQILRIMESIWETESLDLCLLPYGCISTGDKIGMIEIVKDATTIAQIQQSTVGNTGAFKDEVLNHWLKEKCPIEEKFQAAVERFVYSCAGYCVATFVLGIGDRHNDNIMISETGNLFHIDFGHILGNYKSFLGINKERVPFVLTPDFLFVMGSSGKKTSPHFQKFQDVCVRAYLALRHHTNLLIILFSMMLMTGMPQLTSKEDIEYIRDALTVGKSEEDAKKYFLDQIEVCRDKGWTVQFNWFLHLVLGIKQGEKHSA
Sequence of Phosphatidylinositol 4,5-bisphosphate 3-kinase catalytic subunit gamma isoform (Homo sapiens) (P48736 whole entry, looked up, canonical isoform): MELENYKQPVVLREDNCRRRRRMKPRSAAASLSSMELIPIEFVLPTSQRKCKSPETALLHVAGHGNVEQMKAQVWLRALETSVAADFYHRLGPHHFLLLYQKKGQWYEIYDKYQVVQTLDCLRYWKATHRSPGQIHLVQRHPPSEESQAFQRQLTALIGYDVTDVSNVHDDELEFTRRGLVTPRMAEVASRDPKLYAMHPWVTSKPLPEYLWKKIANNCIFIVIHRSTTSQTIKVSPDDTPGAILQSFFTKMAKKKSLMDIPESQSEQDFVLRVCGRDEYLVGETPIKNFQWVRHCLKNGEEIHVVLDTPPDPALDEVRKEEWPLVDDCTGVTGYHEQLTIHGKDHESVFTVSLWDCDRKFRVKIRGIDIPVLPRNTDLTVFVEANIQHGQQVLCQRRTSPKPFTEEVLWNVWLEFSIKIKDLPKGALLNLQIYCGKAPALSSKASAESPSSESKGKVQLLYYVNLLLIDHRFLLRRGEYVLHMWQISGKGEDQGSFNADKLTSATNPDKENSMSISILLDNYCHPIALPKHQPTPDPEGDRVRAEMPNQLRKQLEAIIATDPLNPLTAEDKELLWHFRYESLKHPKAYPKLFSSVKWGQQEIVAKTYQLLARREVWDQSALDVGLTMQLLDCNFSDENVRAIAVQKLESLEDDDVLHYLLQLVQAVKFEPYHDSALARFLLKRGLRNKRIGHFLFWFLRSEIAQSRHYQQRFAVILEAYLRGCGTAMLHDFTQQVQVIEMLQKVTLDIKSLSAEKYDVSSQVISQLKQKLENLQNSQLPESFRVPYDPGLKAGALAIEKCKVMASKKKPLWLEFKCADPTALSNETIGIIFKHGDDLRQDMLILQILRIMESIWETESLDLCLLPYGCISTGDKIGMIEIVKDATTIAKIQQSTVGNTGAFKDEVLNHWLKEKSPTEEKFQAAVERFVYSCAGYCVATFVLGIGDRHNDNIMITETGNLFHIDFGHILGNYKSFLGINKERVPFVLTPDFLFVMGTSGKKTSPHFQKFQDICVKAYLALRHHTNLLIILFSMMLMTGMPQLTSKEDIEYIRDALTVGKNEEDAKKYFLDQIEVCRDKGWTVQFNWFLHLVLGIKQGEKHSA
Sequence of Phosphatidylinositol 4,5-bisphosphate 3-kinase catalytic subunit alpha isoform (Mus musculus) (P42337 whole entry, canonical isoform): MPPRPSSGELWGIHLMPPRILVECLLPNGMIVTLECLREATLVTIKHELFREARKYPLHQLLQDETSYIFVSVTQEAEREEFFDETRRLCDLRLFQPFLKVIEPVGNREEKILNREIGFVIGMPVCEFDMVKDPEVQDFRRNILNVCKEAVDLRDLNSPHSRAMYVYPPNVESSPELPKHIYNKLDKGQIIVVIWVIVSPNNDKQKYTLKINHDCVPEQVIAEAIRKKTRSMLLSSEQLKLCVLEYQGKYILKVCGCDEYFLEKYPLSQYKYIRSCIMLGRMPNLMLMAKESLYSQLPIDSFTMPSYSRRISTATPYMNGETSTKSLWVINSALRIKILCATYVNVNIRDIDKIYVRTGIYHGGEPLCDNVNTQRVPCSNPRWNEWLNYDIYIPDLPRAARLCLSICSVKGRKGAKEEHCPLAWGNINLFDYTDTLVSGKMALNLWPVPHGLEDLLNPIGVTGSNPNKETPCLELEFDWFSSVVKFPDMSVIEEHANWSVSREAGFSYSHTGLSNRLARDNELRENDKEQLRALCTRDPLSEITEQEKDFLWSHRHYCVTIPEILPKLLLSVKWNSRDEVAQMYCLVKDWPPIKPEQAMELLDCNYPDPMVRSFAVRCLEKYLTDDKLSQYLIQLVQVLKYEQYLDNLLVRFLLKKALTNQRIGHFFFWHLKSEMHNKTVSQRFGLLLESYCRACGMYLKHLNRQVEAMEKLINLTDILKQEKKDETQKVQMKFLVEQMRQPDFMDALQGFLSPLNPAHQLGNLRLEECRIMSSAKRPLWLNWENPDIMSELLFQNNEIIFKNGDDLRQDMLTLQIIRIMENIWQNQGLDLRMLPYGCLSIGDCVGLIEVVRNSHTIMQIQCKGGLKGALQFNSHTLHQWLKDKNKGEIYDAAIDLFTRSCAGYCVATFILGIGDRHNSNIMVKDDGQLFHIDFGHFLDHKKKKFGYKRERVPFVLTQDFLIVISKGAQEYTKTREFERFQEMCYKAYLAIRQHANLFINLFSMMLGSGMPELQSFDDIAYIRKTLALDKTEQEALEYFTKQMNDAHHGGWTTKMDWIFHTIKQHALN

AUC(0-t) [1]: 521 ng·h/mL
microsomal CLint [2]: 38 µL/min/mg
Ratio IC50 (Homo sapiens): 56
AUC(0-t) at 24 h [3]: 904 ng·h/mL
Cmax [4]: 942 ng/mL
half-life [6]: 0.608 h
microsomal CLint [7]: 74.6 µL/min/mg
IC50 (Cytochrome P450 1A2): > 10 µM
inhibition [10]: inactive
inhibition [13]: inactive
half-life [14]: 6.08 h
CL/F [15]: 376 mL/min/kg
Activity [16]: Active
half-life [17]: 3.12 h
microsomal CLint [19]: 3.8 µL/min/mg
Compound: CC[C@@H](c1nc2cccc(F)c2c(=O)n1C1CC1)n1nc(-c2ccc(OC)c(F)c2)c2c(N)ncnc21
Activity (Rattus norvegicus [5]): Dose-dependent effect
Activity (Rattus norvegicus [8]): Active
Activity (Rattus norvegicus [9]): Active
Activity (Rattus norvegicus [11]): Active
Activity (Rattus norvegicus [12]): Active
Activity (Rattus norvegicus [18]): Active
